Reference: ChEMBL document CHEMBL5303300, “EUbOPEN Chemogenomics Library - Multiplex” (2023)
“And” between values parts separate entries of the source, which are not always exact repeats. Equal values may be shown once.

Test system: U2OS
Assay: Multiplex assay against U2OS
Assay type: toxicity, cell-based
Conditions: human, number of replicates 2
Summary of the method: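 Imaging took place on a CQ1 microscope at 37°C and 5% CO2 once compound had been added to live cells stained at seeding with Hoechst33342, BioTracker Green Microtubule Cytoskeleton Dye, MitoTracker Red and Annexin V Alexa Fluor 680. CellPathfinder machine-learning gating classed cells as Hoechst high-intensity objects or normal cells, classed normal cells as having healthy, pyknosed or fragmented nuclei, and classed pyknosed cells as mitotic or apoptotic. Tubulin, mitochondrial-mass and membrane-permeability phenotypes are per cents of the healthy-nucleus cells.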

[1] = 12 h, 1 µM, compound concentration 1 uM
[2] = 12 h, 10 µM, compound concentration 10 uM
[3] = 24 h, 1 µM, compound concentration 1 uM
[4] = 24 h, 10 µM, compound concentration 10 uM
[5] = 48 h, 1 µM, compound concentration 1 uM
[6] = 48 h, 10 µM, compound concentration 10 uM

Cc1onc(-c2ccccc2Cl)c1C(=O)N(C)c1ccc(Cl)cc1
Population Apoptotic (%) [1]: 60% and 64% | Population Healthy Nuclei (%) [1]: 57% and 80% | Population Hoechst High Intensity Objects (%) [1]: 0% | Population Mitochondria Different-Phenotype (%) [1]: 20% and 0% | Population Mitotic Cells (%) [1]: 40% and 35% | Population Normal (%) [1]: 100% | Population Pyknosed Nuclei (%) [1]: 14% and 17% | Population Tubulin-Different-Phenotype (%) [1]: 65% and 85% | Population Apoptotic (%) [2]: 33% and 73% | Population Healthy Nuclei (%) [2]: 52% and 83% | Population Hoechst High Intensity Objects (%) [2]: 0% | Population Membrane Permeable-Phenotype (%) [2]: 0% and 4% | Population Mitochondria Different-Phenotype (%) [2]: 0% | Population Mitotic Cells (%) [2]: 66% and 26% | Population Normal (%) [2]: 100% | Population Pyknosed Nuclei (%) [2]: 13% and 12% | Population Tubulin-Different-Phenotype (%) [2]: 88% and 70% | Population Apoptotic (%) [3]: 50% and 45% | Population Healthy Nuclei (%) [3]: 72% and 85% | Population Hoechst High Intensity Objects (%) [3]: 0% | Population Mitochondria Different-Phenotype (%) [3]: 13% and 0% | Population Mitotic Cells (%) [3]: 50% and 54% | Population Normal (%) [3]: 100% and 99% | Population Pyknosed Nuclei (%) [3]: 10% and 12% | Population Tubulin-Different-Phenotype (%) [3]: 68% and 86% | Population Apoptotic (%) [4]: 22% and 41% | Population Healthy Nuclei (%) [4]: 67% and 85% | Population Hoechst High Intensity Objects (%) [4]: 0% | Population Membrane Permeable-Phenotype (%) [4]: 3% | Population Mitochondria Different-Phenotype (%) [4]: 1% | Population Mitotic Cells (%) [4]: 77% and 58% | Population Normal (%) [4]: 100% | Population Pyknosed Nuclei (%) [4]: 9% and 10% | Population Tubulin-Different-Phenotype (%) [4]: 77% and 73% | Population Apoptotic (%) [5]: 60% and 56% | Population Healthy Nuclei (%) [5]: 75% and 91% | Population Hoechst High Intensity Objects (%) [5]: 0% | Population Membrane Permeable-Phenotype (%) [5]: 8% and 2% | Population Mitochondria Different-Phenotype (%) [5]: 3% and 0% | Population Mitotic Cells (%) [5]: 40% and 43% | Population Normal (%) [5]: 100% and 99% | Population Pyknosed Nuclei (%) [5]: 6% | Population Tubulin-Different-Phenotype (%) [5]: 74% and 88% | Population Apoptotic (%) [6]: 30% and 56% | Population Healthy Nuclei (%) [6]: 76% and 89% | Population Hoechst High Intensity Objects (%) [6]: 0% | Population Membrane Permeable-Phenotype (%) [6]: 0% and 1% | Population Mitochondria Different-Phenotype (%) [6]: 0% and 2% | Population Mitotic Cells (%) [6]: 70% and 43% | Population Normal (%) [6]: 100% | Population Pyknosed Nuclei (%) [6]: 7% and 9% | Population Tubulin-Different-Phenotype (%) [6]: 88% and 82%

CS(=O)(=O)c1ccc(NC(=O)c2cccc(COc3ccc(Br)cc3CNCCO)c2)c(Cl)c1.O=CO
Population Apoptotic (%) [1]: 80% and 76% | Population Fragmented Nuclei (%) [1]: 11% | Population Healthy Nuclei (%) [1]: 76% and 84% | Population Hoechst High Intensity Objects (%) [1]: 0% | Population Mitotic Cells (%) [1]: 20% and 24% | Population Apoptotic (%) [2]: 85% and 71% | Population Healthy Nuclei (%) [2]: 50% and 72% | Population Hoechst High Intensity Objects (%) [2]: 0% | Population Apoptotic (%) [3]: 50% and 79% | Population Fragmented Nuclei (%) [3]: 7% and 3% | Population Healthy Nuclei (%) [3]: 69% and 78% | Population Hoechst High Intensity Objects (%) [3]: 0% | Population Mitotic Cells (%) [3]: 50% and 20% | Population Apoptotic (%) [4]: 77% | Population Healthy Nuclei (%) [4]: 33% and 65% | Population Hoechst High Intensity Objects (%) [4]: 0% | Population Mitotic Cells (%) [4]: 46% and 22% | Population Apoptotic (%) [5]: 83% and 87% | Population Fragmented Nuclei (%) [5]: 7% | Population Healthy Nuclei (%) [5]: 67% and 79% | Population Hoechst High Intensity Objects (%) [5]: 0% | Population Apoptotic (%) [6]: 100% and 94% | Population Healthy Nuclei (%) [6]: 23% and 57% | Population Hoechst High Intensity Objects (%) [6]: 0% | Population Mitotic Cells (%) [6]: 0% and 5%
